# Active and inactive are the calls of the source. The rule behind the calls is not given here.
# Columns and labels:
# [1] = test system: Escherichia coli; experiment: Antimicrobial activity against Escherichia coli KCTC 1682 incubated for 18 to 20 hrs by broth microdilution assay; type: functional; settings: read-out: MIC100
# In short: (§1)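 Broth microdilution in 1% peptone. Inoculum was 2 × 10⁶ CFU/mL mixed 1:1 with serial 2-fold peptide dilutions and incubated 18–20 h at 37 °C. Growth was read as absorbance at 600 nm; MIC is the lowest peptide concentration giving 100% growth inhibition.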
# [2] = test system: Staphylococcus epidermidis; experiment: Antimicrobial activity against Staphylococcus epidermidis KCTC 1917 incubated for 18 to 20 hrs by broth microdilution assay; type: functional; settings: read-out: MIC100; in short: as §1
# [3] = test system: Pseudomonas aeruginosa; experiment: Antimicrobial activity against Pseudomonas aeruginosa KCTC 1637 incubated for 18 to 20 hrs by broth microdilution assay; type: functional; settings: read-out: MIC100; in short: as §1
# [4] = test system: Staphylococcus aureus; experiment: Antimicrobial activity against Staphylococcus aureus KCTC 1621 incubated for 18 to 20 hrs by broth microdilution assay; type: functional; settings: read-out: MIC100; in short: as §1
# [5] = Therapeutic index, ratio of MHC for sheep RBC to geometric mean of MICs for four bacterial strains
# [6] = test system: Pseudomonas aeruginosa; experiment: Antibiofilm activity against multidrug-resistant Pseudomonas aeruginosa CCARM 2095 after 24 hrs by crystal violet staining based method; type: functional; settings: CCARM 2095, 24 h
# In short: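 MDRPA 2095 (1×10^6 cfu/mL) in MHB with 0.2% glucose, 24 h at 37 °C with or without peptide (2-fold dilutions, 1-64 µg/mL), six wells each. Wells washed with PBS, methanol-fixed, stained with 0.1% crystal violet 5 min, stain resolubilized in 95% ethanol, absorbance at 600 nm.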
# [7] = test system: Staphylococcus aureus; experiment: Induction of cytoplasmic membrane depolarization in Staphylococcus aureus KCTC 1621 assessed as loss of membrane potential after 1 hr by DiSC3(5) dye based fluorescence assay; type: functional
# [8] = Therapeutic index, ratio of MHC for sheep RBC to geometric mean of MICs for four bacterial strains; remark: listed apart in the source
# [9] = Therapeutic index, ratio of MHC for sheep RBC to MIC for Staphylococcus aureus KCTC 1621
# [10] = test system: Escherichia coli; experiment: Induction of inner membrane permeabilisation in Escherichia coli ML-35 assessed as ONPG hydrolysis up to 30 ug/ml by beta-galactosidase enzyme coupled spectrophotometric analysis; type: functional
# In short: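 E. coli ML-35 (constitutive cytoplasmic β-galactosidase, lactose permease-deficient) washed and resuspended to OD600 0.5 in 10 mM sodium phosphate pH 7.4, 100 mM NaCl, with 1.5 mM ONPG. o-Nitrophenol release tracked spectrophotometrically over time after peptide addition at various concentrations.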
# [11] = Therapeutic index, ratio of MHC for sheep RBC to MIC for Staphylococcus epidermidis KCTC 1917
# [12] = test system: Pseudomonas aeruginosa; experiment: Potency index, ratio of melittin MIC100 to compound MIC100 for Pseudomonas aeruginosa KCTC 1637; type: functional
# [13] = test system: Staphylococcus aureus; experiment: Potency index, ratio of LL-37 MIC100 to compound MIC100 for Staphylococcus aureus KCTC 1621; type: functional
# [14] = test system: Pseudomonas aeruginosa; experiment: Potency index, ratio of LL-37 MIC100 to compound MIC100 for Pseudomonas aeruginosa KCTC 1637; type: functional
# [15] = test system: Staphylococcus aureus; experiment: Potency index, ratio of melittin MIC100 to compound MIC100 for Staphylococcus aureus KCTC 1621; type: functional
# [16] = test system: Staphylococcus aureus; experiment: Antimicrobial activity against Staphylococcus aureus KCTC 1621 using 4 hrs trypsin incubated compound measured after overnight incubation by radial diffusion assay; type: functional
# In short: (§2)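 Radial diffusion: mid-log cells (2×10^6 CFU/ml in LB) in 0.7% agarose. Peptide stock (10 mg/mL) added to trypsin in PBS (0.2 µg/mL), 4 h at 37 °C, stopped by liquid-nitrogen freezing; 10 µL on paper discs on the plates, overnight at 37 °C. Clearance-zone diameters measured.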
# [17] = test system: Escherichia coli; experiment: Induction of outer membrane permeabilization in Escherichia coli KCTC 1682 assessed as NPN uptake by spectrofluorophotometric analysis; type: functional
# In short: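 E. coli KCTC 1682 at OD600 0.05 in 5 mM HEPES pH 7.2 with 5 mM KCN; NPN 10 µM final, background fluorescence recorded (ex 350, em 420 nm). Peptide aliquots at various concentrations added and fluorescence followed over time until no further rise.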
# [18] = test system: Escherichia coli; experiment: Antimicrobial activity against Escherichia coli KCTC 1682 using 4 hrs trypsin incubated compound measured after overnight incubation by radial diffusion assay; type: functional; in short: as §2
# [19] = test system: Enterococcus faecium; experiment: Antibacterial activity against vancomycin-resistant Enterococcus faecium ATCC 51559 after 18 to 20 hrs by broth microdilution assay; type: functional; settings: read-out: MIC100
# In short: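 Broth microdilution in 1% peptone: bacteria at 2 × 10⁶ CFU/mL mixed 1:1 with serial 2-fold peptide dilutions, 18-20 h at 37 °C; growth read as absorbance at 600 nm. MIC taken as lowest concentration giving 100% growth inhibition.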
structure (smiles),measurement,setting,value
N=C(N)NCCC[C@H](NC(=O)c1nn(CCC(c2ccccc2)c2ccccc2)cc1NC(=O)[C@H](CCCNC(=N)N)NC(=O)c1nn(CCC(c2ccccc2)c2ccccc2)cc1N)C(N)=O,MIC,[1],32 µg/mL
same,MIC,[2],32 µg/mL
same,MIC,[3],32 µg/mL
same,MIC,[4],8 µg/mL
N=C(N)NCCC[C@H](NC(=O)c1nn(CCc2cccc3ccccc23)cc1NC(=O)[C@@H](N)CCCNC(=N)N)C(N)=O,MIC,[1],> 64 µg/mL
same,MIC,[2],> 64 µg/mL
same,MIC,[3],> 64 µg/mL
same,MIC,[4],32 µg/mL
N=C(N)NCCC[C@H](NC(=O)c1nn(CCC(c2ccccc2)c2ccccc2)cc1NC(=O)[C@H](CCCNC(=N)N)NC(=O)c1nn(CCC(c2ccccc2)c2ccccc2)cc1NC(=O)[C@H](CCCNC(=N)N)NC(=O)c1nn(CCC(c2ccccc2)c2ccccc2)cc1N)C(N)=O,MIC,[1],64 µg/mL
same,MIC,[2],64 µg/mL
same,MIC,[3],> 64 µg/mL
same,MIC,[4],32 µg/mL
CC[C@H](C)[C@H](NC(=O)[C@H](CCCCN)NC(=O)[C@H](CCC(=O)O)NC(=O)[C@H](CCCCN)NC(=O)[C@H](CO)NC(=O)[C@H](CCCCN)NC(=O)[C@H](CCCNC(=N)N)NC(=O)[C@H](Cc1ccccc1)NC(=O)[C@H](Cc1ccccc1)NC(=O)[C@H](CC(=O)O)NC(=O)CNC(=O)[C@H](CC(C)C)NC(=O)[C@@H](N)CC(C)C)C(=O)NCC(=O)N[C@@H](CCCCN)C(=O)N[C@@H](CCC(=O)O)C(=O)N[C@@H](Cc1ccccc1)C(=O)N[C@@H](CCCCN)C(=O)N[C@@H](CCCNC(=N)N)C(=O)N[C@H](C(=O)N[C@H](C(=O)N[C@@H](CCC(N)=O)C(=O)N[C@@H](CCCNC(=N)N)C(=O)N[C@H](C(=O)N[C@@H](CCCCN)C(=O)N[C@@H](CC(=O)O)C(=O)N[C@@H](Cc1ccccc1)C(=O)N[C@@H](CC(C)C)C(=O)N[C@@H](CCCNC(=N)N)C(=O)N[C@@H](CC(N)=O)C(=O)N[C@@H](CC(C)C)C(=O)N[C@H](C(=O)N1CCC[C@H]1C(=O)N[C@@H](CCCNC(=N)N)C(=O)N[C@H](C(=O)N[C@@H](CCC(=O)O)C(=O)N[C@@H](CO)C(=O)O)[C@@H](C)O)C(C)C)[C@@H](C)CC)C(C)C)[C@@H](C)CC [CATHELICIDIN],TI,[5],25.6
same,IC90,[6],64 µg/mL
same,Activity,[7],Active
same,MIC,[1],32 µg/mL
same,TI,[8],25.6
same,MIC,[2],32 µg/mL
same,TI,[9],25.6
same,Activity,[10],Active
same,MIC,[3],64 µg/mL
same,MIC,[4],32 µg/mL
same,TI,[11],25.6
CCC(CC)Cn1cc(N)c(C(=O)N[C@@H](CCCNC(=N)N)C(N)=O)n1,MIC,[1],> 64 µg/mL
same,MIC,[2],> 64 µg/mL
same,MIC,[3],> 64 µg/mL
same,MIC,[4],> 64 µg/mL
N=C(N)NCCC[C@@H]1NC(=O)c2nn(CCC(c3ccccc3)c3ccccc3)cc2NC(=O)CSCC(C(N)=O)NC(=O)[C@H](CCCNC(=N)N)NC(=O)c2nn(CCC(c3ccccc3)c3ccccc3)cc2NC1=O (some centres not stated),MIC,[1],> 64 µg/mL
same,MIC,[2],64 µg/mL
same,MIC,[3],> 64 µg/mL
same,MIC,[4],16 µg/mL
N=C(N)NCCC[C@H](NC(=O)c1nn(CCCc2ccccc2)cc1NC(=O)[C@@H](N)CCCNC(=N)N)C(N)=O,MIC,[1],> 64 µg/mL
same,MIC,[2],> 64 µg/mL
same,MIC,[3],> 64 µg/mL
same,MIC,[4],64 µg/mL
CCC(CC)Cn1cc(NC(=O)[C@@H](N)CCCNC(=N)N)c(C(=O)N[C@@H](CCCNC(=N)N)C(N)=O)n1,MIC,[1],> 64 µg/mL
same,MIC,[2],> 64 µg/mL
same,MIC,[3],> 64 µg/mL
same,MIC,[4],> 64 µg/mL
N=C(N)NCCC[C@H](NC(=O)c1nn(CCCc2ccccc2)cc1N)C(N)=O,MIC,[1],> 64 µg/mL
same,MIC,[2],> 64 µg/mL
same,MIC,[3],> 64 µg/mL
same,MIC,[4],> 64 µg/mL
N=C(N)NCCC[C@H](NC(=O)c1nn(CCc2cccc3ccccc23)cc1NC(=O)[C@H](CCCNC(=N)N)NC(=O)c1nn(CCc2cccc3ccccc23)cc1NC(=O)[C@@H](N)CCCNC(=N)N)C(N)=O,MIC,[1],32 µg/mL
same,MIC,[2],32 µg/mL
same,MIC,[3],8 µg/mL
same,MIC,[4],4 µg/mL
N=C(N)NCCC[C@H](NC(=O)c1nn(CCc2cccc3ccccc23)cc1NC(=O)[C@H](CCCNC(=N)N)NC(=O)c1nn(CCc2cccc3ccccc23)cc1NC(=O)[C@H](CCCNC(=N)N)NC(=O)c1nn(CCc2cccc3ccccc23)cc1N)C(N)=O,MIC,[1],> 64 µg/mL
same,MIC,[2],64 µg/mL
same,MIC,[3],> 64 µg/mL
same,MIC,[4],8 µg/mL
N=C(N)NCCC[C@H](NC(=O)c1nn(CCc2cccc3ccccc23)cc1N)C(N)=O,MIC,[1],> 64 µg/mL
same,MIC,[2],> 64 µg/mL
same,MIC,[3],> 64 µg/mL
same,MIC,[4],> 64 µg/mL
N=C(N)NCCC[C@H](NC(=O)c1nn(CCC(c2ccccc2)c2ccccc2)cc1NC(=O)[C@@H](N)CCCNC(=N)N)C(N)=O,Ratio,[12],2 - 4
same,MIC,[1],> 64 µg/mL
same,MIC,[2],> 64 µg/mL
same,Ratio,[13],4 - 8
same,MIC,[3],8 µg/mL
same,MIC,[4],8 µg/mL
same,Ratio,[14],4 - 8
same,Ratio,[15],2 - 4
CC[C@H](C)[C@H](NC(=O)CN)C(=O)NCC(=O)N[C@@H](C)C(=O)N[C@H](C(=O)N[C@@H](CC(C)C)C(=O)N[C@@H](CCCCN)C(=O)N[C@H](C(=O)N[C@@H](CC(C)C)C(=O)N[C@H](C(=O)N[C@H](C(=O)NCC(=O)N[C@@H](CC(C)C)C(=O)N1CCC[C@H]1C(=O)N[C@@H](C)C(=O)N[C@@H](CC(C)C)C(=O)N[C@H](C(=O)N[C@@H](CO)C(=O)N[C@@H](Cc1c[nH]c2ccccc12)C(=O)N[C@H](C(=O)N[C@@H](CCCCN)C(=O)N[C@@H](CCCNC(=N)N)C(=O)N[C@@H](CCCCN)C(=O)N[C@@H](CCCNC(=N)N)C(=O)N[C@@H](CCC(N)=O)C(=O)N[C@@H](CCC(N)=O)C(N)=O)[C@@H](C)CC)[C@@H](C)CC)[C@@H](C)O)[C@@H](C)O)C(C)C)C(C)C [MELITTIN],TI,[5],0.5
same,Activity,[7],Active
same,Activity,[16],inactive
same,TI,[8],0.5
same,TI,[9],0.5
same,Activity,[10],Active
same,Activity,[17],Dose-dependent effect
same,Activity,[18],inactive
same,MIC,[19],16 µg/mL
same,TI,[11],0.5
N=C(N)NCCC[C@H](NC(=O)c1nn(CCC(c2ccccc2)c2ccccc2)cc1N)C(N)=O,MIC,[1],> 64 µg/mL
same,MIC,[2],> 64 µg/mL
same,MIC,[3],32 µg/mL
same,MIC,[4],> 64 µg/mL

# Reference: ChEMBL document CHEMBL4000163, “Pyrazole derived ultra-short antimicrobial peptidomimetics with potent anti-biofilm activity” (Eur J Med Chem, 2017)
